Experimental data published in ChEMBL document CHEMBL1141396, “Synthesis and mixed lineage kinase activity of pyrrolocarbazole and isoindolone analogs of (+)K-252a” (J Med Chem, 2007).
Each block holds one molecule with its values, some of them ahead of it. Calls of active or inactive are those of the source. The calls are words filed in the database; no cut-off is given here.

How the values were obtained:
[1] = molecular target: Mitogen-activated protein kinase kinase kinase 10 (Homo sapiens, UniProt Q02779); experiment: Inhibition of GST-MLK2
[2] = molecular target: Mitogen-activated protein kinase kinase kinase 11 (Homo sapiens, UniProt Q16584); experiment: Inhibition of GST-MLK3 expressed in baculovirus
[3] = molecular target: T1, Mitogen-activated protein kinase kinase kinase 9 (Homo sapiens, UniProt P80192); experiment: Inhibition of GST-MLK1 expressed in baculovirus
[4] = molecular target: Cyclin-dependent kinase 2 (Homo sapiens) (UniProt P24941); experiment: Inhibition of CDK2 at 1 uM
[5] = molecular target: Insulin receptor (Homo sapiens) (UniProt P06213); experiment: Inhibition of IRKbeta at 1 uM
Sequence of Insulin receptor (Homo sapiens) (P06213 28-758 limits assumed): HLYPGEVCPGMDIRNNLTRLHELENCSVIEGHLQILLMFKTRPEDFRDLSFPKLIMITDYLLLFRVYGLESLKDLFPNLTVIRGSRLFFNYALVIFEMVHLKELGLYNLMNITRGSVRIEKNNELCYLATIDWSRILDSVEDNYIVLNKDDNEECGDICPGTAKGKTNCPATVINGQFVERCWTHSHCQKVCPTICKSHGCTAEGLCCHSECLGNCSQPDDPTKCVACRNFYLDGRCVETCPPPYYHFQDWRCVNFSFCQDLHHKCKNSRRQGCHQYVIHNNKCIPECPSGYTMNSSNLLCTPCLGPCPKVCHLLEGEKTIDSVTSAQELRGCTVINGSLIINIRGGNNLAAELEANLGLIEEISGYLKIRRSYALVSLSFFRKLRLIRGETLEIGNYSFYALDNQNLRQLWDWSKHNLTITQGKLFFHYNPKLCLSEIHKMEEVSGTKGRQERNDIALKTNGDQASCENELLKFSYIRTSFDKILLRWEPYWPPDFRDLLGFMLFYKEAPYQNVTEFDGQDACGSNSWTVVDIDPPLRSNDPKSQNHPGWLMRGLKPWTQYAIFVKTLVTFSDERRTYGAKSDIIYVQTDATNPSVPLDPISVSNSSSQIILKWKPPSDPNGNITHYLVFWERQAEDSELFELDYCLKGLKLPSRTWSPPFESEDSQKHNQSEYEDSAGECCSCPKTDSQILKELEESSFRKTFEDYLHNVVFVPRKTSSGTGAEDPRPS
Sequence of Insulin receptor (Homo sapiens) (P06213 763-1382 limits assumed): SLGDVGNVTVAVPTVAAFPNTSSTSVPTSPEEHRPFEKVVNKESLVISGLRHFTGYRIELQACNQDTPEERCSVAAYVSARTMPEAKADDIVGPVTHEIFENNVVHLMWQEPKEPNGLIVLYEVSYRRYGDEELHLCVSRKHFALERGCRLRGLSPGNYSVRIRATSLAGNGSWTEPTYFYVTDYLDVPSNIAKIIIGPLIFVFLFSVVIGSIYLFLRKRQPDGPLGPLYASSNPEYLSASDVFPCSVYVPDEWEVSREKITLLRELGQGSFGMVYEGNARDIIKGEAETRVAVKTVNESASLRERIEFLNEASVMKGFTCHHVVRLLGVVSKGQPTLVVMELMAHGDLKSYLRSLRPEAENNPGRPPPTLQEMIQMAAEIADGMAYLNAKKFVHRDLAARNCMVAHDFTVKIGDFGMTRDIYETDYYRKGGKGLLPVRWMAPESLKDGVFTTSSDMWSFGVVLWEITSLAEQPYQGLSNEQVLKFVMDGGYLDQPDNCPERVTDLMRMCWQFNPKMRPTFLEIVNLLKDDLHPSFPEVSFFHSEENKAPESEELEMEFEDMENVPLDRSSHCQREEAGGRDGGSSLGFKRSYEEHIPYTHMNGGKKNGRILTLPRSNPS

[6] = molecular target: Platelet-derived growth factor receptor beta (Homo sapiens) (UniProt P09619); experiment: Inhibition of PDGFRbeta at 1 uM
Sequence of Platelet-derived growth factor receptor beta (Homo sapiens) (P09619 whole entry): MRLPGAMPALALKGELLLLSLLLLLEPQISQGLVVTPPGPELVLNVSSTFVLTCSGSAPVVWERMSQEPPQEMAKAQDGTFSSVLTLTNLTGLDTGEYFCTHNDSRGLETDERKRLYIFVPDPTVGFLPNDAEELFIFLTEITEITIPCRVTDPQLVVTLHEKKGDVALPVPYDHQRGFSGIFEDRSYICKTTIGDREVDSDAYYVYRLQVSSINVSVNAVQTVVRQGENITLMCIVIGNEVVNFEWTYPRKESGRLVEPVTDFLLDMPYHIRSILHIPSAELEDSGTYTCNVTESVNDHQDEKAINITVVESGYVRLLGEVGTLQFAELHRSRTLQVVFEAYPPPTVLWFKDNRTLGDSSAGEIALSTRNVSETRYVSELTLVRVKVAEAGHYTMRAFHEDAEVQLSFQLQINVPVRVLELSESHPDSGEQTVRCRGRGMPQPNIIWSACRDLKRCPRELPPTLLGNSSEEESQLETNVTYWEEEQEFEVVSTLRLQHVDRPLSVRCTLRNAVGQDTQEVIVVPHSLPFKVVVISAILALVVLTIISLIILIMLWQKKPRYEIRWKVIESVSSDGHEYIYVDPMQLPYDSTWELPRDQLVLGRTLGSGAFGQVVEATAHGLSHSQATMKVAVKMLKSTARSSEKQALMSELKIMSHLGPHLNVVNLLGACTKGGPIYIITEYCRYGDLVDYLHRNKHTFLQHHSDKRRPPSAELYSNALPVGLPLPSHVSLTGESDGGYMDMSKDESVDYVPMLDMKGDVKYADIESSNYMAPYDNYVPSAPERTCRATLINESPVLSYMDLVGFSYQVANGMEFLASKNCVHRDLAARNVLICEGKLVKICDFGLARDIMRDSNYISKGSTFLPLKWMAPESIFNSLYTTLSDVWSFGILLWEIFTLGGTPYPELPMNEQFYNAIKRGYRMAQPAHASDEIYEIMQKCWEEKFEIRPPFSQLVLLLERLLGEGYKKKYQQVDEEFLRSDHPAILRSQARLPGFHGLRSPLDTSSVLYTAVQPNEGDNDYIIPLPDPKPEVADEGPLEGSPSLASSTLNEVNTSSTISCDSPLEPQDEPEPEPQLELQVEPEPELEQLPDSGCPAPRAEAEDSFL

[7] = molecular target: T1, Mitogen-activated protein kinase kinase kinase 9; experiment: Inhibition of MKK4 phosphorylation in MLK1 transfected CHO cells after 1 hr; type: functional, cell-based
How it was run: (§1)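 CHO cells transfected with MLK1 plus dominant-negative MKK4 cDNA. Compound exposure 1 h, tested up to 1 µM. Phospho-MKK4 read by ELISA.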

[8] = molecular target: Epidermal growth factor receptor (Homo sapiens) (UniProt P00533); experiment: Inhibition of EGFR at 1 uM
[9] = molecular target: T2, Choline O-acetyltransferase (Rattus norvegicus) (UniProt P32738); experiment: Enhancement of choline acetyltransferase activity in embryonic rat spinal cord at 300 nM
T2 sequence (whole entry): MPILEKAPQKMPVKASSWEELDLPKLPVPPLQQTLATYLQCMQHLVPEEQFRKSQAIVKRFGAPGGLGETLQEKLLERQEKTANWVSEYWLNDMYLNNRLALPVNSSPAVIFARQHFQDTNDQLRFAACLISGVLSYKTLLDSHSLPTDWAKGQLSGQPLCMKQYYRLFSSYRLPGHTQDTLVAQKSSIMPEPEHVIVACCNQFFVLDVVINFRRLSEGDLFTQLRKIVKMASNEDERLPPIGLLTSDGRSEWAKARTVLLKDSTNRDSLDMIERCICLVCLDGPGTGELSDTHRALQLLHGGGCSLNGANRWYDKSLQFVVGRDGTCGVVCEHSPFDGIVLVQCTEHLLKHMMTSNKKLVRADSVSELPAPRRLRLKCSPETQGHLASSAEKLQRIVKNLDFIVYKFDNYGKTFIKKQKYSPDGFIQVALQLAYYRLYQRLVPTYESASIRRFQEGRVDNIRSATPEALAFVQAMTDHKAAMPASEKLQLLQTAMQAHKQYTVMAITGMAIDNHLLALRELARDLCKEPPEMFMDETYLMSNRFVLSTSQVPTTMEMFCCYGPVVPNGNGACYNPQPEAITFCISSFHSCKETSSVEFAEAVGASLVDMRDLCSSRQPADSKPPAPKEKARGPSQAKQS
How it was run: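 Embryonic rat spinal cord cultures; compounds at 300 nM, ChAT activity measured after 2 days in culture, expressed as percent of basal (100%). K-252a run as internal control. Mean ± standard deviation of three independent experiments.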

[10] = molecular target: Protein kinase C (PKC); experiment: Inhibition of PKC; type: protein assay, Homo sapiens
[11] = molecular target: Mitogen-activated protein kinase 14 (Homo sapiens) (UniProt Q16539); experiment: Inhibition of p38-alpha at 1 uM
[12] = molecular target: Cyclin-dependent kinase 1 (Homo sapiens) (UniProt P06493); experiment: Inhibition of CDK1 at 1 uM
Sequence of Cyclin-dependent kinase 1 (Homo sapiens) (P06493 whole entry, looked up): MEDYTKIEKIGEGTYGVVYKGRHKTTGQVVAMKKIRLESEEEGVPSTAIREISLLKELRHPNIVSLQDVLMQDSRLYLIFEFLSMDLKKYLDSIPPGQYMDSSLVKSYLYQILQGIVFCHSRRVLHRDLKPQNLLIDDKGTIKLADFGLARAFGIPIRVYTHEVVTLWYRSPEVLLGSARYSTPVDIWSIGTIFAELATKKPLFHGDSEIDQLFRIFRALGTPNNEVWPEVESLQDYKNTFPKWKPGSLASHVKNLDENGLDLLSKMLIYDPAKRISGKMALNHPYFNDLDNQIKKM

[13] = molecular target: Angiopoietin-1 receptor (Homo sapiens) (UniProt Q02763); experiment: Inhibition of TIE2 at 1 uM
[14] = molecular target: Vascular endothelial growth factor receptor 2 (Homo sapiens, UniProt P35968); experiment: Inhibition of VEGFR2
[15] = molecular target: Mitogen-activated protein kinase 8 (Homo sapiens) (UniProt P45983); experiment: Inhibition of JNK1 at 1 uM
Sequence of Mitogen-activated protein kinase 8 (Homo sapiens) (P45983 whole entry): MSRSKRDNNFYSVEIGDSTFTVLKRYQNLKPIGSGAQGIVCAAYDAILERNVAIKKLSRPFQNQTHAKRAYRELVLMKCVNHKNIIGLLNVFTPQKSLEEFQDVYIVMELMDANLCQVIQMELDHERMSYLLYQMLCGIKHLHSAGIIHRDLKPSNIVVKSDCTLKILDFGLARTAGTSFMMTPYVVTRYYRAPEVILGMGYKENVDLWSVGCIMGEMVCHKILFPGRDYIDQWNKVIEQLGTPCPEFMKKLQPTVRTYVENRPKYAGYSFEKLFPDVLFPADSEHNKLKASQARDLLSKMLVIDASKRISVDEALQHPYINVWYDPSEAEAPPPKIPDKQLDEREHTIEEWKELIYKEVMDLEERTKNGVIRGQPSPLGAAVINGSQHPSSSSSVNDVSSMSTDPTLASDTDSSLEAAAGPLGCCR

[16] = molecular target: High affinity nerve growth factor receptor (Homo sapiens, UniProt P04629); experiment: Inhibition of TrkA
Sequence of High affinity nerve growth factor receptor (P04629 whole entry): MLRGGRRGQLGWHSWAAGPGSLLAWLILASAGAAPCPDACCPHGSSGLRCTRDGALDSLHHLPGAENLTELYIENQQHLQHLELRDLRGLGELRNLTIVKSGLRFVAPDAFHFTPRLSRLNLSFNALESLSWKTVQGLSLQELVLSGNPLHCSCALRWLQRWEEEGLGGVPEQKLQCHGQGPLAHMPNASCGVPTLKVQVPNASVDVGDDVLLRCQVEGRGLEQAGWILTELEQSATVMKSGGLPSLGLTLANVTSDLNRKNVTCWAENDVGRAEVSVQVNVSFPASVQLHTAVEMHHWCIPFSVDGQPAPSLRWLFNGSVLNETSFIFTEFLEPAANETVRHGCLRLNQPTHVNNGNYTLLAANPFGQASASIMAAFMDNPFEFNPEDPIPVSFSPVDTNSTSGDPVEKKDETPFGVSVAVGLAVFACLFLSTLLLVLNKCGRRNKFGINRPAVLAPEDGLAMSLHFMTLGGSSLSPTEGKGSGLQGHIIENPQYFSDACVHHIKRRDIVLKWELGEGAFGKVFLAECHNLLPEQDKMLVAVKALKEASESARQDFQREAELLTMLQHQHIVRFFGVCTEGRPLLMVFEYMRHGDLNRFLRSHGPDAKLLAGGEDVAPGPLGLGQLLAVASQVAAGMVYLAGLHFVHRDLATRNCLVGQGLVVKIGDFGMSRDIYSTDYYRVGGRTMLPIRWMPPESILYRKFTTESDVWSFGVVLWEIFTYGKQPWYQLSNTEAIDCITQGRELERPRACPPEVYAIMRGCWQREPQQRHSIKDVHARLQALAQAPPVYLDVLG

[17] = molecular target: Fibroblast growth factor receptor 1 (Homo sapiens) (UniProt P11362); experiment: Inhibition of FGFR1 at 1 uM
Sequence of Fibroblast growth factor receptor 1 (Homo sapiens) (P11362 22-822 limits assumed): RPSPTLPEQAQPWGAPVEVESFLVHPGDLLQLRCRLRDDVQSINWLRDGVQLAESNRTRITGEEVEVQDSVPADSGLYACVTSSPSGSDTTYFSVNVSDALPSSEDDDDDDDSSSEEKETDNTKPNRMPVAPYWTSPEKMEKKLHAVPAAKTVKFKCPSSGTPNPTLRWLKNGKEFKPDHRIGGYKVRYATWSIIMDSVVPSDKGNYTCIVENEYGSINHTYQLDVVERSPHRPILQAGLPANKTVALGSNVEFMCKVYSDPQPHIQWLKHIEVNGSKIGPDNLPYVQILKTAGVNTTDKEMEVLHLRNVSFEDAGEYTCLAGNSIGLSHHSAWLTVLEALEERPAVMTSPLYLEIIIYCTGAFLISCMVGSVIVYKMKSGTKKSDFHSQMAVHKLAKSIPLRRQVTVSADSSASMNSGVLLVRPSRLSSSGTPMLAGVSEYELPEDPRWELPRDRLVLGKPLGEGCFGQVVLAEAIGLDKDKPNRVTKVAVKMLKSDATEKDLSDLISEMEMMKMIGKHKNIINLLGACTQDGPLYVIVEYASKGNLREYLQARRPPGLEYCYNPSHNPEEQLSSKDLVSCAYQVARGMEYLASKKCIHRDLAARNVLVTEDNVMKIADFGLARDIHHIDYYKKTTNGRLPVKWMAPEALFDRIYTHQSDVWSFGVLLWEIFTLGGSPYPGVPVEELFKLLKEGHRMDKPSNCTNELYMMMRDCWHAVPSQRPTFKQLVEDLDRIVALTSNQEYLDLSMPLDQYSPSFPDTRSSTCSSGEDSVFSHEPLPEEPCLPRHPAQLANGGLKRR

[18] = molecular target: T1, Mitogen-activated protein kinase kinase kinase 9; experiment: Inhibition of MKK4 phosphorylation in MLK1 transfected CHO cells at 1 uM after 1 hr; type: functional, cell-based; how it was run: as §1

SMILES: COC(=O)[C@]1(O)C[C@@H]2O[C@@]1(C)n1c3ccccc3c3c4c(c5c6ccccc6n2c5c31)C(=O)NC4
IC50 [1]: 45 nM

IC50 [2]: 277 nM | IC50 [3]: 1410 nM
SMILES: O=C1NCc2c1c1c(c3c2-c2ccccc2C3)Cc2ccccc2-1

IC50 [2]: 58 nM | IC50 [3]: 68 nM
SMILES: O=C1NC(=O)c2c1c1c3ccccc3[nH]c1c1sc3ccccc3c21

inhibition [4]: < 30% | inhibition [5]: < 30% | IC50 [2]: 22 nM | inhibition [6]: < 30% | IC50 [7]: 274 nM | inhibition [8]: < 30% | Activity [9]: 171% | IC50 [3]: 46 nM | IC50 [1]: 3450 nM | IC50 [10]: 205 nM | inhibition [11]: < 30% | inhibition [12]: < 30% | inhibition [13]: < 30% | IC50 [14]: > 300 nM | inhibition [15]: < 30% | IC50 [16]: > 1000 nM | inhibition [17]: < 30%
SMILES: O=C1NCc2c3c(c4[nH]c5ccccc5c4c21)CCc1ccccc1-3

inhibition [4]: < 30% | inhibition [5]: < 30% | IC50 [2]: 26 nM | inhibition [6]: < 30% | inhibition [8]: < 30% | Activity [9]: 138% | IC50 [3]: 111 nM | IC50 [1]: 2090 nM | IC50 [10]: > 1000 nM | inhibition [11]: < 30% | inhibition [12]: < 30% | inhibition [13]: < 30% | Inhibition [18]: 3% | IC50 [14]: > 300 nM | inhibition [15]: < 30% | IC50 [16]: 88 nM | inhibition [17]: < 30%
SMILES: O=C1NCc2c1c1c3ccccc3sc1c1[nH]c3ccccc3c21

SMILES: O=C1NCc2c1c1c3ccccc3[nH]c1c1[nH]c3ccccc3c21 [STAUROSPORINONE]
IC50 [2]: 49 nM | IC50 [3]: 138 nM

IC50 [2]: > 300 nM | IC50 [3]: > 300 nM
SMILES: O=C1NC(=O)c2c1c1c(c3sc4ccccc4c23)Cc2ccccc2-1

IC50 [2]: > 300 nM | Activity [9]: inactive | IC50 [3]: > 300 nM
SMILES: O=C1NC(=O)c2c1c1c3ccccc3[nH]c1c1oc3ccccc3c21

inhibition [4]: < 30% | inhibition [5]: < 30% | IC50 [2]: 87 nM | inhibition [6]: < 30% | inhibition [8]: < 30% | Activity [9]: 155% | IC50 [3]: 167 nM | IC50 [1]: 2660 nM | IC50 [10]: > 1000 nM | inhibition [11]: < 30% | inhibition [12]: < 30% | inhibition [13]: < 30% | Inhibition [18]: 22% | inhibition [15]: < 30% | inhibition [17]: < 30%
SMILES: O=C1NCc2c3c(c4[nH]c5ccccc5c4c21)Cc1ccccc1-3

IC50 [2]: > 300 nM | Activity [9]: inactive | IC50 [3]: > 300 nM
SMILES: O=C1NC(=O)c2c1c1c(c3c2-c2ccccc2C3)Cc2ccccc2-1

Activity [2]: inactive | Activity [3]: inactive
SMILES: O=C1NCc2c3c(c4[nH]c5ccccc5c4c21)-c1ccccc1C3

IC50 [2]: 110 nM | IC50 [3]: 615 nM
SMILES: O=C1NCc2c3c(c4sc5ccccc5c4c21)Cc1ccccc1-3

IC50 [2]: 270 nM | Activity [9]: inactive | IC50 [3]: 308 nM
SMILES: O=C1NCc2c1c1c3ccccc3[nH]c1c1oc3ccccc3c21

SMILES: O=C1NC(=O)c2c1c1c3ccccc3ccc1c1[nH]c3ccccc3c21
IC50 [2]: 300 nM | IC50 [3]: 300 nM

Activity [2]: inactive | Activity [3]: inactive
SMILES: O=C1NCc2c1c1c(c3[nH]c4ccccc4c23)-c2ccccc2C1

IC50 [2]: 1110 nM | Activity [9]: inactive | IC50 [3]: > 10000 nM
SMILES: O=C1NCc2c1c1c3ccccc3oc1c1[nH]c3ccccc3c21

IC50 [2]: 157 nM | IC50 [3]: 482 nM
SMILES: O=C1NCc2c1c1c(c3sc4ccccc4c23)Cc2ccccc2-1

inhibition [4]: < 30% | inhibition [5]: < 30% | IC50 [2]: 40 nM | inhibition [6]: < 30% | inhibition [8]: < 30% | Activity [9]: 152% | IC50 [3]: 69 nM | IC50 [1]: 364 nM | IC50 [10]: 1196 nM | inhibition [11]: < 30% | inhibition [12]: < 30% | inhibition [13]: < 30% | Inhibition [18]: 19% | inhibition [15]: < 30% | inhibition [17]: < 30%
SMILES: O=C1NCc2c1c1c(c3[nH]c4ccccc4c23)Cc2ccccc2-1

IC50 [2]: > 300 nM | IC50 [3]: > 300 nM
SMILES: O=C1NC(=O)c2c1c1c(c3[nH]c4ccccc4c23)Cc2ccccc2-1

IC50 [2]: > 300 nM | IC50 [3]: > 300 nM
SMILES: O=C1NC(=O)c2c1c1c3ccccc3sc1c1sc3ccccc3c21

IC50 [2]: 171 nM | IC50 [3]: 1800 nM
SMILES: O=C1NCc2c1c1c3ccccc3[nH]c1c1sc3ccccc3c21

SMILES: O=C1NCc2c1c1c3ccccc3sc1c1sc3ccccc3c21
IC50 [2]: > 10000 nM | Activity [9]: inactive | IC50 [3]: > 10000 nM

inhibition [4]: < 30% | inhibition [5]: < 30% | IC50 [2]: 12 nM | inhibition [6]: < 30% | IC50 [7]: 90 nM | inhibition [8]: < 30% | Activity [9]: 178% | IC50 [3]: 22 nM | IC50 [1]: 339 nM | IC50 [10]: 83 nM | inhibition [11]: < 30% | inhibition [12]: < 30% | inhibition [13]: < 30% | IC50 [14]: > 300 nM | inhibition [15]: < 30% | IC50 [16]: > 1000 nM | inhibition [17]: < 30%
SMILES: O=C1NC(=O)c2c1c1c(c3[nH]c4ccccc4c23)CCc2ccccc2-1
